One block for each compound: values may come before it.
Key:
[1] = biological target: T1, Cholesteryl ester transfer protein (Homo sapiens, UniProt P11597); assay: Inhibition of CETP in human plasma measured every 30 mins for 120 mins by fluorescence method
T1 sequence (P11597 whole entry): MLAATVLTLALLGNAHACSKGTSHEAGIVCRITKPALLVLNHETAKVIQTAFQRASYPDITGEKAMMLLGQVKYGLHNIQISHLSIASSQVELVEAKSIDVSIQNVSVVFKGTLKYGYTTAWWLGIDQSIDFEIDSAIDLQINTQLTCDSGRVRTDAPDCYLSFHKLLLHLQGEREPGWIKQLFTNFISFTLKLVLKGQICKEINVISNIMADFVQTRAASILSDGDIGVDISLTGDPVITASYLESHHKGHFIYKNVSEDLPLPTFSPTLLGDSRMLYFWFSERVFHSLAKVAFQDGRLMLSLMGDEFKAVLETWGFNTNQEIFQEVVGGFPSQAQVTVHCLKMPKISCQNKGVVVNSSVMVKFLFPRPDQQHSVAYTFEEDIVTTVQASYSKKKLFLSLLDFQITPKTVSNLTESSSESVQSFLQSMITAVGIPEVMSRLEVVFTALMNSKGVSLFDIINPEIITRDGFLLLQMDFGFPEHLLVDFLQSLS
In short: (§1)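 Pooled EDTA plasma from healthy male donors (final 50%) with compound in DMSO (final 1%). The reaction is started with fluorescent donor solution. Activity is the 30–90 min slope. IC50 is fitted to duplicate wells by a logistic equation.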

[2] = test system: Rattus norvegicus; assay: Toxicity in cannulated Sprague-Dawley rat assessed as increase in plasma aldosterone levels at 5 mg/kg, iv by radioimmunoassay; format: organism-based; conditions: in vivo
[3] = test system: NCI-H295R; assay: Toxicty in human NCI-H295R cells assessed as increase in aldosterone levels at 0.1 to 10000 nM after 24 hrs by scintillation proximity assay; format: toxicity, cell-based; conditions: 10 µM
[4] = test system: Rattus norvegicus; assay: Toxicity in cannulated Sprague-Dawley rat assessed as increase in mean arterial pressure at 5 mg/kg, iv by blood pressure transducer based method; format: organism-based; conditions: in vivo
[5] = 1-Octanol-phosphate buffered saline partition coefficient, log D of compound at […] by tandem mass spectrometry method; format: physicochemical
[6] = biological target: T2, Cholesteryl ester transfer protein (Homo sapiens) (UniProt P11597); assay: Inhibition of CETP in human plasma at 100 uM measured every 30 mins for 120 mins by fluorescence method
T2 sequence (whole entry): T1 sequence (P11597 whole entry)
In short: as §1, with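 “solution. Ex/em 485/535 nm, read every 30 min for 120 min at 37 °C.” for “solution.”, “slope. Torcetrapib (1 or 10 µM) and DMSO define 100% and 0% inhibition.” for “slope.”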

[7] = biological target: T3, Cytochrome P450 3A4 (Homo sapiens, UniProt P08684); assay: Inhibition of CYP3A4 (unknown origin) in the presence of testosterone; format: ADME
[8] = biological target: Cytochrome P450 2C9 (Homo sapiens, UniProt P11712); assay: Inhibition of CYP2C9 (unknown origin); format: ADME
[9] = Clearance in Sprague-Dawley rat plasma at 1 mg/kg, iv or 3 mg/kg, po by LC-ESI-MS/MS analysis; format: ADME, organism-based
In short: (§2)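 Conscious 7-week-old male Sprague-Dawley rats on standard diet with free water. Dosing is 1 mg/kg iv bolus in N-methylpyrrolidin-2-one/PEG 200, or 3 mg/kg oral suspension in 0.5% aqueous methylcellulose. Blood is sampled at various time points after administration.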

[10] = Half life in Sprague-Dawley rat at 1 mg/kg, iv or 3 mg/kg, po by LC-ESI-MS/MS analysis; format: ADME, organism-based; conditions: in vivo; in short: as §2
[11] = AUC (infinity) in Sprague-Dawley rat at 1 mg/kg, iv or 3 mg/kg, po by LC-ESI-MS/MS analysis; format: ADME, organism-based; conditions: in vivo; in short: as §2
[12] = biological target: T3, Cytochrome P450 3A4; assay: Inhibition of CYP3A4 (unknown origin) in the presence of midozolam; format: ADME
[13] = Oral bioavailability in Sprague-Dawley rat at 3 mg/kg by LC-ESI-MS/MS analysis; format: ADME, organism-based; conditions: in vivo; in short: as §2
[14] = Volume of distribution in Sprague-Dawley rat at 1 mg/kg, iv or 3 mg/kg, po by LC-ESI-MS/MS analysis; format: ADME, organism-based; conditions: in vivo; in short: as §2
[15] = biological target: Cytochrome P450 2D6 (Homo sapiens, UniProt P10635); assay: Inhibition of CYP2D6 (unknown origin); format: ADME
Sequence of Cytochrome P450 2D6 (P10635 whole entry): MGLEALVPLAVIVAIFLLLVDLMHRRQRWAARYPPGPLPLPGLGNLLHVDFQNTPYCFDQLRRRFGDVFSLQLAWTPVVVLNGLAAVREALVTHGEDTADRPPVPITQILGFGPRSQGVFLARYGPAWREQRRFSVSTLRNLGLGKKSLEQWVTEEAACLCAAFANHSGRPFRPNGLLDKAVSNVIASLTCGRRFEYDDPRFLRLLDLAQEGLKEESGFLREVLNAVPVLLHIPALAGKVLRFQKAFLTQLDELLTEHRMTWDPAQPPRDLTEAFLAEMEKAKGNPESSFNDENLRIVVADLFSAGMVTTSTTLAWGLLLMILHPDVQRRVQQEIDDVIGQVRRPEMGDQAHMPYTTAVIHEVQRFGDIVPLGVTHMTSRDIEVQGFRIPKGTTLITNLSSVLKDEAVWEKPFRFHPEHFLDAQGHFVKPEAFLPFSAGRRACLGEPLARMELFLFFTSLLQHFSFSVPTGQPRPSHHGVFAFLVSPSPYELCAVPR

T3 sequence (P08684 whole entry): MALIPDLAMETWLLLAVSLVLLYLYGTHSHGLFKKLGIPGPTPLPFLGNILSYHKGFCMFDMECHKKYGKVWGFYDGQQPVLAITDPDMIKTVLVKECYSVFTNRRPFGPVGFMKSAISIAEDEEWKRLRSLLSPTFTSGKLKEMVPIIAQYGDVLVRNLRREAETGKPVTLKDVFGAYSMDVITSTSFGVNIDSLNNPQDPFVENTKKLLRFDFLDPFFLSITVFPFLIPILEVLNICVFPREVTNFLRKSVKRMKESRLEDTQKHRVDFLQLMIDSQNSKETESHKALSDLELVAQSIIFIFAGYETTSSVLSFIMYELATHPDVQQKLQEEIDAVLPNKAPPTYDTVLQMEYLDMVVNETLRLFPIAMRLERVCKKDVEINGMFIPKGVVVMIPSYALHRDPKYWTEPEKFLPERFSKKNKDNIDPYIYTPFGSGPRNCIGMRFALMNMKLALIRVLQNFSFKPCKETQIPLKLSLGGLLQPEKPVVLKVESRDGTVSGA
Sequence of Cytochrome P450 2C9 (P11712 whole entry): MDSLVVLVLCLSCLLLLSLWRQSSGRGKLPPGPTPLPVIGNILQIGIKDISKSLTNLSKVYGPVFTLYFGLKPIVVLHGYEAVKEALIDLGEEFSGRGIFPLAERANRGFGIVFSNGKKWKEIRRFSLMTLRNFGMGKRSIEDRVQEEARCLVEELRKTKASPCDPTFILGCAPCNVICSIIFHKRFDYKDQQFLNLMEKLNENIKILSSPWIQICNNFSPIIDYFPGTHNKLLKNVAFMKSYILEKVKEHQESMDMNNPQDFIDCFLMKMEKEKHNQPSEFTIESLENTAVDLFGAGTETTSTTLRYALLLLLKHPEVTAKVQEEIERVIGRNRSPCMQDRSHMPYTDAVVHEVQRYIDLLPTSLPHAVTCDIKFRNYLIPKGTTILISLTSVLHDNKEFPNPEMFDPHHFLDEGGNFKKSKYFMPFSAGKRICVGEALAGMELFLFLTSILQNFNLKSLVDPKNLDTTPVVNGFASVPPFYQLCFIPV

- IC50 [1]: 160 nM
SMILES: CC[C@@H]1C[C@H](N(Cc2cc(C(F)(F)F)cc(C(F)(F)F)c2)c2ncc(Br)cn2)C[C@H](Cc2ccccc2)N1C(=O)OC(C)(C)C (racemic)

- logD [5]: > 4
SMILES: CCOC(=O)N1c2ccc(C(F)(F)F)cc2[C@@H](N(Cc2cc(C(F)(F)F)cc(C(F)(F)F)c2)C(=O)OC)C[C@H]1CC [TORCETRAPIB]
- Activity [2]: Toxic
- Activity [3]: Toxic
- Activity [4]: Toxic

- IC50 [1]: 771 nM
SMILES: CC[C@@H]1C[C@H](N(Cc2cc(C(F)(F)F)cc(C(F)(F)F)c2)C(=O)OC)C[C@H](Cc2ccccc2)N1C(=O)OC(C)(C)C (racemic)

- IC50 [1]: 200 nM
SMILES: CC[C@@H]1C[C@H](N(Cc2cc(C(F)(F)F)cc(C(F)(F)F)c2)c2ncc(Br)cn2)C[C@H](Cc2ccccc2)N1C(=O)OC(C)C (racemic)

- inhibition [6]: 70%
SMILES: CC[C@@H]1C[C@H](N(Cc2cc(C(F)(F)F)cc(C(F)(F)F)c2)C(=O)OC)CCN1C(=O)OC(C)(C)C (racemic)

- IC50 [1]: 4800 nM
SMILES: CCNC(=O)N1[C@H](CC)C[C@H](N(Cc2cc(C(F)(F)F)cc(C(F)(F)F)c2)c2ncc(Br)cn2)C[C@@H]1Cc1ccccc1 (racemic)

- IC50 [1]: 164 nM
SMILES: CC[C@@H]1C[C@H](N(Cc2cc(C(F)(F)F)cc(C(F)(F)F)c2)c2ncc(N3CCOCC3)cn2)C[C@H](Cc2ccccc2)N1C(=O)OC(C)(C)C (racemic)

- IC50 [1]: 1300 nM
SMILES: CC[C@@H]1C[C@H](N(Cc2cc(C(F)(F)F)cc(C(F)(F)F)c2)C(=O)OC)C[C@H](CC)N1C(=O)OC(C)(C)C

- IC50 [7]: > 50000 nM
- IC50 [8]: > 50000 nM
- clearance [9]: 1.67 mL/min/kg
- half-life [10]: 7.4 h
- AUC(0-inf) [11]: 0.456 µM·h
- IC50 [12]: > 50000 nM
- bioavailability [13]: 3%
- Vd [14]: 0.7 L/kg
- IC50 [15]: > 50000 nM
- IC50 [1]: 60 nM
SMILES: CC[C@@H]1C[C@H](N(Cc2cc(C(F)(F)F)cc(C(F)(F)F)c2)c2ncc(N3CCOCC3)cn2)C[C@H](Cc2ccccc2)N1C(=O)OC(C)(C)C

- IC50 [1]: 240 nM
SMILES: CC[C@@H]1C[C@H](N(Cc2cc(Cl)cc(C(F)(F)F)c2)c2ncc(Br)cn2)C[C@H](Cc2ccccc2)N1C(=O)OC(C)(C)C (racemic)

From ChEMBL document CHEMBL4028876, “Discovery of a Novel Piperidine-Based Inhibitor of Cholesteryl Ester Transfer Protein (CETP) That Retains Activity in Hypertriglyceridemic Plasma” (J Med Chem, 2017)
